The results in this text go back to ChEMBL document CHEMBL1926650, “Bioactive lignans from the rhizomes of Acorus gramineus” (J Nat Prod, 2011).

Data set [1] is described as follows: Cytotoxicity against LPS-stimulated mouse BV2 cells assessed as cell viability after 24 hrs by MTT assay relative to control. The format is cell-based, BV-2. The conditions noted are these: read-out: Activity. In general terms: Tetrazolium assays rely on reduction of a dye to a coloured formazan, in cell work by metabolically active cells.
The subject of a further data set is A549. In words: Cytotoxicity against human A549 cells by sulforhodamine B assay. Format: functional, cell-based. Background: The SRB assay estimates cell density from bound dye.
The test system of a further data set is BV-2. In words: Anti-neuroinflammatory activity in mouse BV2 cells assessed as inhibition of LPS-induced NO production pretreated for 30 mins before LPS-stimulation measured after 24 hrs by Griess reaction. The format is functional, cell-based. In short, it runs like this: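 Murine BV-2 microglia activated with LPS; NO output was estimated from nitrite, its soluble oxidation product, measured in the culture medium with the Griess reaction. The value is the IC50 for lowering that nitrite.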
A general note: Griess reagent forms a coloured azo dye with nitrite.

For a further data set, the system named is SK-OV-3. Description: Cytotoxicity against human SKOV3 cells by sulforhodamine B assay. Format: functional, cell-based.
In another data set the test system is SK-MEL-2. In words: Cytotoxicity against human SK-MEL-2 cells by sulforhodamine B assay. The format is functional, cell-based.
The subject of data set [2] is HUVEC. Description: Cytotoxicity against HUVEC by sulforhodamine B assay. Format: cell-based. To be noted: Homo sapiens.
Data set [3] has as its system HUVEC. Description: Selectivity index, ratio of IC50 for HUVEC to IC50 for human SKMEL2 cells.

What is called IC50 is the concentration that gives 50% inhibition.

Turning to `COc1cc([C@@H]2O[C@@H](c3cc(OC)c(O)c(OC)c3)[C@H](CO[C@@H]3O[C@H](CO)[C@@H](O)[C@H](O)[C@H]3O)[C@H]2CO)cc(OC)c1O` [LIGRAMINOL B], the viability at 24 h in data set [1] amounted to 84.4%. The IC50 in the data set with A549 is > 10 µM; with BV-2, 23 µM; with SK-OV-3, > 10 µM; with SK-MEL-2 it was > 10 µM.

In the case of `COc1cc([C@H](O)[C@H](CO)Oc2ccc(CCCO)cc2OC)ccc1O`, the viability at 24 h in data set [1] is 96.7%. Besides, the 50% inhibitory concentration (IC50) with A549 is > 10 µM; in the data set with BV-2 it was 53 µM; in the data set with SK-OV-3 it was > 10 µM; in the data set with SK-MEL-2, > 10 µM.

As for `COc1ccc([C@H]2O[C@H](c3cc(OC)c(OC)c(OC)c3)[C@@H](C)[C@H]2C)cc1OC` [LIGRAMINOL A], the viability at 24 h in data set [1] stood at 88.6%. Besides, the half-maximal inhibitory concentration (IC50) in the data set with A549 was 6.92 µM; in the data set on HUVEC [2] it was 27.2 µM; in the data set on BV-2, 21.5 µM; in the data set with SK-OV-3, 9.44 µM; with SK-MEL-2, 4.53 µM. Moreover, in the data set on HUVEC [3], the “Ratio IC50” value was determined as 6.

As for `C/C=C/c1cc(OC)c(O[C@H](C)[C@H](O)c2ccc(OC)c(OC)c2)c(OC)c1`, the viability at 24 h in data set [1] is 102%. The IC50 was > 10 µM in the data set with A549, 176 µM in the data set on BV-2, > 10 µM with SK-OV-3 and > 10 µM in the data set with SK-MEL-2.

Regarding `COc1ccc([C@H]2O[C@@H](c3ccc(OC)c(OC)c3)[C@H](C)[C@H]2C)cc1OC` [VERAGUENSIN], in data set [1], the viability at 24 h amounted to 104%. For the same compound, the IC50 was > 10 µM in the data set with A549, 48.4 µM in the data set on BV-2, > 10 µM in the data set with SK-OV-3 and > 10 µM in the data set on SK-MEL-2.

Turning to `COc1cc([C@@H]2c3cc4c(cc3[C@@H](O[C@@H]3O[C@@H]5CO[C@@H](C)O[C@H]5[C@H](O)[C@H]3O)[C@H]3COC(=O)[C@H]23)OCO4)cc(OC)c1O` [ETOPOSIDE], the IC50 with A549 is 0.44 µM; in the data set with HUVEC [2], 1.86 µM; in the data set with SK-OV-3 it was 1.31 µM; with SK-MEL-2, 0.41 µM.

Turning to `C/C=C/c1cc(OC)c(O[C@H](C)[C@H](O)c2cc(OC)c(OC)c(OC)c2)c(OC)c1`, in data set [1], the viability at 24 h was determined as 101%. Also, the IC50 in the data set with A549 was > 10 µM; in the data set on BV-2 it was > 200 µM; with SK-OV-3 it was > 10 µM; in the data set on SK-MEL-2, > 10 µM.

With `COc1cc([C@@H](O)[C@@H](CO)Oc2ccc(CCCO)cc2OC)ccc1O`, in data set [1], the viability at 24 h turned out to be 97.5%. The IC50 with A549 is > 10 µM; in the data set with BV-2, 52 µM; in the data set on SK-OV-3, > 10 µM; in the data set with SK-MEL-2 it was > 10 µM.

Consider `COc1cc(C[C@H](CO)Oc2ccc(CCCO)cc2OC)ccc1O` [LIGRAMINOL E], for which, in data set [1], the viability at 24 h was 97.1%. The IC50 is > 10 µM in the data set on A549, > 200 µM in the data set with BV-2, > 10 µM in the data set with SK-OV-3 and > 10 µM in the data set on SK-MEL-2.

`COc1ccc(C[C@@H](CO)Oc2ccc(CCCO)cc2OC)cc1OC` [LIGRAMINOL D]: in data set [1], the viability at 24 h came to 98.4%. In addition, the IC50 is 8.28 µM in the data set with A549; 22.6 µM with HUVEC [2]; 18.4 µM with BV-2; > 10 µM with SK-OV-3; > 10 µM in the data set with SK-MEL-2.

Turning to `CNC(=N)NCCC[C@H](N)C(=O)O` [TILARGININE], the viability at 24 h in data set [1] is 98.7%. Also, in the data set with BV-2, the IC50 was 15.4 µM.

`C/C=C\c1ccc(O[C@H](C)[C@H](OC(C)=O)c2ccc(OC)c(OC)c2)c(OC)c1` [LIGRAMINOL C]: the viability at 24 h in data set [1] was 90.5%. Further, the IC50 is 9.54 µM in the data set on A549; 25.9 µM with HUVEC [2]; 16.2 µM in the data set with BV-2; > 10 µM in the data set with SK-OV-3; > 10 µM with SK-MEL-2.

Regarding `COc1ccc([C@H]2O[C@H](c3cc(OC)c(OC)c(OC)c3)[C@@H](C)[C@@H]2C)cc1OC`, in data set [1], the viability at 24 h stood at 87.3%. The half-inhibitory concentration (IC50) in the data set with A549 is > 10 µM; in the data set on BV-2, 125 µM; with SK-OV-3, > 10 µM; in the data set on SK-MEL-2 it was > 10 µM.

In the case of `COc1ccc([C@H]2O[C@H](c3ccc(OC)c(OC)c3)[C@@H](C)[C@H]2C)cc1OC` [GANSCHISANDRINE], the viability at 24 h in data set [1] turned out to be 104%. Also, the half-inhibitory concentration (IC50) with A549 was > 10 µM; in the data set on BV-2, 76 µM; in the data set on SK-OV-3, > 10 µM; in the data set on SK-MEL-2, > 10 µM.
